Apaf-1 act: activators of human Apaf-1 apoptosome | O14727 | actives 0.31% (n = 330,000) | activity change, negative = activation, % at 20 µM | Apaf-1 apoptosome caspase-3 activation, DEVD-Rh110 fluorescence; stronger effect = lower value | AID 489031;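 active means activity change at or below -40% at 20 µM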
Target sequence (O14727 whole entry, looked up): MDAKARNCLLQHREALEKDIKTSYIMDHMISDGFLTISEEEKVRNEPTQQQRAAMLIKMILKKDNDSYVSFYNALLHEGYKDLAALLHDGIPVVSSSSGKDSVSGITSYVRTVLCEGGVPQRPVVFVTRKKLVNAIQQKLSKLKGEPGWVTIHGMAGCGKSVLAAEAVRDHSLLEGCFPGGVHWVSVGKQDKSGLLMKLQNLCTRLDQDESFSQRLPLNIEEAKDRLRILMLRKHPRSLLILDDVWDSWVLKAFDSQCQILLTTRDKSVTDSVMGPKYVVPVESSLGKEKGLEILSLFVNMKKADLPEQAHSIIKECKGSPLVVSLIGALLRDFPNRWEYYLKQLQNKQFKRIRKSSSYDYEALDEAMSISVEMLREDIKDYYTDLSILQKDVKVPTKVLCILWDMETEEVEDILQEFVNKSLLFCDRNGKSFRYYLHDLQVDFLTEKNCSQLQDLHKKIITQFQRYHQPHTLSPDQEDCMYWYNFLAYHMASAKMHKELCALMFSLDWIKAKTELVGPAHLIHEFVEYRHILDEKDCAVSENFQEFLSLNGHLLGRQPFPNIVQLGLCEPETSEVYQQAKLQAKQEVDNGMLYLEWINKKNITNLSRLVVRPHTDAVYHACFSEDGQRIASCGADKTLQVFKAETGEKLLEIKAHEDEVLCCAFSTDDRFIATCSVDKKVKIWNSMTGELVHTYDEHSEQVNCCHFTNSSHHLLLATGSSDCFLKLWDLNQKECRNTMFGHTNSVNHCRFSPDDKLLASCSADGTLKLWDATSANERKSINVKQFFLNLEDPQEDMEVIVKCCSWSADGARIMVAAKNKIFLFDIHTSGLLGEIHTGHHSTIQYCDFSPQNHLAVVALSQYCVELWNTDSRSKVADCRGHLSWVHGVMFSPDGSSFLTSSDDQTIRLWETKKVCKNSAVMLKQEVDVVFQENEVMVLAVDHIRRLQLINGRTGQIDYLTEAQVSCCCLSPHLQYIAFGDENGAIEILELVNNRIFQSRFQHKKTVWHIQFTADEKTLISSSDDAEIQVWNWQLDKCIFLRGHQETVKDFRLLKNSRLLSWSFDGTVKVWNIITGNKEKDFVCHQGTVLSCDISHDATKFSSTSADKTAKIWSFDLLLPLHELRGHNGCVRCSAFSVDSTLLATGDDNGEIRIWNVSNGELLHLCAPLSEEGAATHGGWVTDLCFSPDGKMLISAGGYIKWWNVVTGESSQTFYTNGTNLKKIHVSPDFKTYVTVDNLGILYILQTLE
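System: Reconstituted apoptosome of Apaf-1, cytochrome c, caspase-9, procaspase-3 | Reagent: dATP, cytochrome c, and (Z-DEVD)2-Rh110 caspase-3 substrate | Times: 30 min compound preincubation and 50 min reaction, both room temperature | Detection: Caspase-3-released Rh110 fluorescence, 540 nm emission, 480 nm excitation | Measure: Caspase-3 activity via Apaf-1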
Rh110 interf act: interferes with Rh110 fluorescence, flagging false Apaf-1 activators; shares compounds with Apaf-1 act; Rh110 fluorescence interference, quenched caspase reaction, Ex480/Em540; 980 tested, under 10 active; AID 504616; fluorescence interference (activity change), % at 20 µM, hits read low;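 active means mean activity change at or below -40% when tested at 20 µM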
Apaf-1 act conf: confirmation of human Apaf-1 activators. reconstituted apoptosome caspase-3 activity, DEVD-Rh110 fluorescence; stronger effect = lower value. shares compounds with Apaf-1 act. AID 504617. actives 5% (n = 980). activity change, negative = activation, % at 20 µM;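 active means mean activity change at or below -40%, meaning activation of 40% or more, at 20 µM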
Fluor interf act: Apaf-1 activator counter-screen fluorescence artifact; 55 tested, under 10 active; fluorescence interference counterscreen, Apaf-1 activator assay; EC50, µM; AID 588592; shares compounds with Apaf-1 act; call rule not given here
Starred values were filed as active, the others as inactive; · = not tested or not shown. The list is a sample of the results.

SMILES	Apaf-1 act	Rh110 interf act	Apaf-1 act conf	others
Nc1c(C(=O)NCCN2CCOCC2)c2nc3ccccc3nc2n1CCc1ccccc1F	43	·	·
O=C(/C=C/c1ccoc1)c1ccccc1O	-134*	-1	9
COc1ccc(C(=O)Nc2ccccc2C(=O)NC(Cc2ccc(O)cc2)C(=O)NNC(=O)c2ccccc2Cl)cc1 (stereo unspecified)	-48*	3	16
C#CCOCCOCCOCCNc1nc(N2CCN(C(=O)CCCCCCCCCCNC(=O)[C@@H](CCC(=O)O)n3cc(CCCCCN)nn3)CC2)nc(N2CCN(C(=O)CCCCCCCCCCNC(=O)[C@H](CCCCN)n3cc(C[C@@H](C)CC)nn3)CC2)n1	72	·	·
COc1ccccc1N(/N=C1\Sc2ccccc2C1=O)C(C)=O	83	·	·
O=C(O)c1ccc2c(c1)-c1nc3ccccc3n1C2=O	-113*	-2	-1
Cc1cc(NC(=O)c2cccc(S(=O)(=O)N3CCOCC3)c2)no1	-50*	2	9
O=C1c2ccccc2[C@@H]2C[C@@H](O)[C@H](Nc3cccc4ccccc34)CCN12	53	·	·
Cc1nn(Cc2c(F)c(F)c(F)c(F)c2F)c(C)c1NC(=O)c1ccc(COc2ccc(Cl)cc2Cl)o1	46	·	·
COc1cc2[nH]c(=O)n(Cc3ccc(C(=O)NC4CCCC4)cc3)c(=O)c2cc1OC	-53*	7	3
COCc1ccc(CN2CCC(C(=O)Nc3cccc(-c4cccc(Cl)c4)c3)CC2)o1	49	·	·
CSc1nncc(/C(C)=N\Nc2cccc(C)c2)n1	61	·	·
COc1ccc(/C=N/Nc2cc(C)nc3ccc(Br)cc23)cc1	55	·	·
Cc1ccc(-n2nc3ccc(N)cc3n2)cc1C	80	·	·
C#CCOCCOCCOCCNc1nc(N2CCN(C(=O)CCCCCCCCCCNC(=O)[C@H](CCCN=C(N)N)n3cc(C[C@@H](C)CC)nn3)CC2)nc(N2CCN(C(=O)CCCCCCCCCCNC(=O)[C@@H]([C@H](C)CC)n3cc(CCCCCN)nn3)CC2)n1	80	·	·
CCOc1cc(/C=C2/C(=O)N(c3ccccc3)N=C2C)ccc1OC(=O)c1cccs1	69	·	·
Cc1cc(C)n2nc(N)c(N=Nc3ccccc3)c2n1	-4	·	·
COc1ccc2nc(C)cc(N/N=C/c3ccc(F)cc3)c2c1	50	·	·
COc1ccc(NS(=O)(=O)c2cccc(C(=O)N3CCCCCCC3)c2)cc1	45	·	·
COc1cc2sc(-c3ccccc3OC)c(-c3ccc(OCCN4CCCCC4)cc3)c2cc1OC	66	·	·
C#CCOCCOCCOCCNc1nc(N2CCN(C(=O)CCCCCCCCCCNC(=O)[C@H]([C@@H](C)CC)n3cc(CCCCCN)nn3)CC2)nc(N2CCN(C(=O)CCCCCCCCCCNC(=O)[C@@H]([C@H](C)CC)n3cc(CCCCCN)nn3)CC2)n1	78	·	·
O=C(CCSc1nc(-c2ccco2)cc(C(F)(F)F)n1)NCCN1CCOCC1	-56*	4	5
O=C(Cc1cc(=O)[nH][nH]1)N/N=C/C=C/c1ccccc1	48	·	·
CC(C)c1ccc(-n2nc3ccc(N)cc3n2)cc1	63	·	·
CC(C)=C1C2C=CC1C1C(=O)N(c3ccc4c(c3)OCO4)C(=O)C21 (stereo unspecified)	-71*	1	10
SMILES	Apaf-1 act	Rh110 interf act	Apaf-1 act conf	others
CCNC(=S)Nc1cccc(NC(=O)c2ccccc2O)c1	-206*	-3	15
Nc1ccc2cn[nH]c2c1	52	·	·
CN(C)CCCNC(=O)C[C@H]1C[C@H](C(=O)N2CCOCC2)[C@@]2(CCC3CCCC3)c3[nH]c4cc(-c5ccco5)ccc4c3CCN2C1=O	67	·	·
COC(=O)CCC(=O)OC1(C)C(=O)C=C2C=C(C3CC3)N(C3CCCCC3)C=C2C1=O (stereo unspecified)	62	·	·
COc1ccc(-n2nc3ccc(N)cc3n2)cc1Cl	95	·	·
CCCCCN(C(=O)NC(=O)Nc1nncs1)S(C)(=O)=O	-46*	-2	7
O=C(NC(Cc1ccccc1)C(=O)NCc1ccccn1)c1ccco1 (stereo unspecified)	-187*	0	6
O=S(=O)(Nc1ccc(O)c2ccccc12)c1ccc(Br)cc1	57	·	·
O=C(O)c1cc(O)c2c(c1)[C@@H]([C@H]1c3cc(C(=O)O)cc(O)c3C(=O)c3c(O[C@@H]4O[C@H](CO)[C@@H](O)[C@H](O)[C@H]4O)cccc31)c1cccc(OC3O[C@H](CO)[C@@H](O)[C@H](O)[C@H]3O)c1C2=O (stereo partly specified)	95	·	·
Clc1ccc(OCCSc2nnnn2C2CCCCC2)cc1	65	·	·
CC(C)N(C(=O)[C@H]1C[C@H](CC(=O)NCCCN(C)C)C(=O)N2CCc3c([nH]c4cc(-c5ccco5)ccc34)[C@]12C)C(C)C	52	·	·
COc1ccc2sc3ccccc3c(=O)c2c1	-77*	1	16
C=CC(=O)Nc1ccc(CN2C(=O)N(c3c(Cl)c(OC)cc(OC)c3Cl)Cc3cnc(NCCCCN(CC)CC)nc32)cc1	63	·	·
C=C(C)C(=O)Nc1cccc(C2=NOC3(C2)C[C@@H](C(N)=O)N(C(=O)/C(C)=C/C)C3)c1 (stereo partly specified)	-288*	-1	-120*	Fluor interf act=>100
CN(C)S(=O)(=O)N1CCCN(S(=O)(=O)N(C)C)CC1	-313*	0	14
Cc1cc(C(=O)OCC(=O)NC(=O)c2cccn2C)c2ccccc2n1	-127*	9	14
O=C(NCCc1ccccc1)C1CCCN1C(=O)Nc1ccc(F)cc1 (stereo unspecified)	-43*	6	12
CCOc1ccc2[nH]c(=O)c(CN(CC3CCCN3CC)C(=O)NCc3ccccc3)cc2c1 (stereo unspecified)	-137*	0	9
CCN1CCN(Cc2ccc(NC(=O)c3ccc(C)c(NC(=O)C(=O)c4c[nH]c5ccccc45)c3)cc2C(F)(F)F)CC1	74	·	·
C=CCn1c(NC(=O)c2ccccc2Cl)c(C#N)c2nc3ccccc3nc21	96	·	·
COc1ccc(C2C(C#N)=C(N)Oc3n[nH]c(-c4ccccn4)c32)c(OC)c1OC (stereo unspecified)	-508*	7	19
COc1ccc(Cn2c(N)c(C#N)c3nc4ccccc4nc32)cc1	50	·	·
CCN(CC)c1ccc(N=Cc2ccc([N+](=O)[O-])o2)cc1	56	·	·
COc1cc2c(cc1OC)-c1cc3ccc4c(c3c[n+]1CC2)OCO4	73	·	·
CN1c2ccccc2C(C)(C)C12C=Nc1c(cc(N3CCOCC3)c3ccccc13)O2 (stereo unspecified)	69	·	·
SMILES	Apaf-1 act	Rh110 interf act	Apaf-1 act conf	others
Cc1ccc2c(c1)c1ccc3c(c1n2C)C(=O)C=CC3=O	57	·	·
Cc1ccc(NC(=O)CN2C(=O)S/C(=C/c3ccc(-c4cc(C(=O)O)ccc4C)o3)C2=O)cc1C	42	·	·
CCCCCCCCCn1c2c(c(=N)c3c1CCC3)CCC2	50	·	·
CN1CCC[C@@H]1CCNC(=O)c1c(-c2ccc3c(c2)OCO3)noc1-c1ccsc1	40	·	·
COn1c2c(c3c4nonc4ccc31)CCCC2	47	·	·	Fluor interf act=>100
O=C1C(Cl)=C(N2CCC(C(=O)O)CC2)C(=O)c2ccccc21	75	·	·
COc1ccc(N2C(=O)CC(N(CCc3ccc(OC)c(OC)c3)C(=S)Nc3ccccc3)C2=O)cc1 (stereo unspecified)	-41*	-4	16
CCOc1ccccc1CNC(=O)C1CCN(c2nnc(C)c3c(C)n(-c4ccc(C)cc4)nc23)CC1	41	·	·
CCC1CCc2sc(C(=O)NCC(c3ccccc3OC)N3CCCC3)cc2C1 (stereo unspecified)	49	·	·

Source: PubChem BioAssay (Sanford-Burnham Center for Chemical Genomics)
